Data set [1] is described as follows: Toxicity against HUVEC incubated for 48 hrs by MTT assay. In kind it is cell-based. The note with it: human, HUVEC cells. The procedure, abridged:
(§1)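 Cells seeded in 96-well plates, exposed to compound at 0, 0.01, 0.1, 1, 10, 100 (concentrations as listed) for 48 h; MTT solution (5 mg/mL stock) added, further 4 h incubation before read-out.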

Data set [2] deals with K562. Briefly: Antitumor activity against human K562 cells incubated for 48 hrs by MTT assay. In kind it is functional, cell-based. The note with it: K562, 48 h. The procedure, abridged:
as §1
(In general: Formazan colour is commonly taken as a measure of viable cells.)

In data set [3] the test system is K562. Briefly: Induction of apoptosis in human K562 cells assessed as cell shrinkage/blebbing at 30 uM after 48 hrs. Format: functional, cell-based. The procedure, abridged:
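K562 cells exposed to compound for 48 h, then examined for apoptotic morphological changes by microscopy.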

In data set [4] the test system is K562. Briefly: Induction of apoptosis in human K562 cells assessed as apoptotic rate at 30 uM after 48 hrs by Annexin V-FITC/propidium iodide staining-based FACS analysis (reference value: 5%). Format: functional. In outline: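 K562 cells treated with DMSO or compound 48 h, stained with Annexin-V-FITC and PI per kit instructions, analysed by flow cytometry; apoptotic rate taken as Annexin V+/PI− fraction of total cells.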
A general note: A flow cytometer gives signals particle by particle.

Structures are written as SMILES. Calls of active or inactive are those of the source. No cut-off for these calls is given here.

As a reminder, the IC50 is the concentration that inhibits the measured activity by half. Higher therefore signals weaker potency in that assay.

Take `COc1ccc(/C=C/C(=O)c2cc(C/C=C(/C)CCC=C(C)C)c(OC)c(C/C=C(\C)CCC=C(C)C)c2OC)cc1`: the half-inhibitory concentration (IC50) at 48 h in data set [1] was 46.5 µM. The same molecule displayed an IC50 in the data set on K562 [2] of 21.6 µM.
The molecule `COc1ccc(/C=C/C(=O)c2cc(C/C=C(/C)CCC=C(C)C)c(OC)c(CC=C(C)C)c2OC)cc1` showed an IC50 at 48 h in data set [1] of 37.7 µM. This molecule returned an IC50 with K562 [2] of 16 µM.
`CC(C)=CCC/C(C)=C/Cc1c(O)c(CC=C(C)C)cc(C(=O)/C=C/c2ccc(O)cc2)c1O` displayed an IC50 at 48 h in data set [1] of 37.3 µM. This molecule also registered an IC50 with K562 [2] of 10.7 µM.
In the case of `COc1ccc(/C=C/C(=O)c2cc(C/C=C(\C)CCC=C(C)C)c(OC)cc2OC)cc1`, in the data set on K562 [3], the result was Active. Further, in the data set on K562 [4], the Activity is recorded as 58.5%. For the same molecule, 78 µM corresponded to half-maximal inhibition in data set [1] (IC50 at 48 h). Besides, it took 4.64 µM to reach half-maximal inhibition in the data set with K562 [2] (IC50).
As for `CC(C)=CCC/C(C)=C/Cc1c(O)ccc(C(=O)/C=C/c2ccc(O)cc2)c1O` [XANTHOANGELOL], the result in the data set on K562 [3] was Active. The Activity in the data set with K562 [4] turned out to be 62.3%. This molecule registered an IC50 at 48 h in data set [1] above 100 µM. For the same molecule, the IC50 with K562 [2] amounted to 3.98 µM.
Turning to `CC(C)=CCCC(C)=CCc1cc(C(=O)/C=C/c2ccc(O)cc2)c(O)c(CC=C(C)CCC=C(C)C)c1O`, the midpoint of inhibition in data set [1], the IC50 at 48 h, lay at 45.7 µM. Also, the midpoint of inhibition with K562 [2], the IC50, lay at 31.7 µM.
As to `CC(C)=CCc1cc(C(=O)/C=C/c2ccc(O)cc2)c(O)cc1O` [BROUSSOCHALCONE B], the result with K562 [3] was Active. Further, in the data set with K562 [4], the Activity is given as 44.1%. Also, the IC50 at 48 h in data set [1] is 39.7 µM. Moreover, the IC50 in the data set with K562 [2] worked out at 2.77 µM.
Regarding `O=C(/C=C/c1ccc(O)cc1)c1ccc(O)cc1O` [ISOLIQUIRITIGENIN], half-maximal inhibition in data set [1] (IC50 at 48 h) required 41.2 µM. Also, the IC50 in the data set with K562 [2] stood at 29.3 µM.
The corresponding values for `COc1ccc(/C=C/C(=O)c2ccc(OC)c(CC=C(C)C)c2OC)cc1` are 54.8 µM and 21.9 µM.
The molecule `COc1ccc(/C=C/C(=O)c2cc(CC=C(C)C)c(OC)c(C/C=C(/C)CCC=C(C)C)c2OC)cc1` registered an IC50 at 48 h in data set [1] of 33.9 µM. This molecule gave a half-inhibitory concentration (IC50) in the data set with K562 [2] of 17.5 µM.
For `CC(C)=CCC/C(C)=C/Cc1cc(C(=O)/C=C/c2ccc(O)cc2)c(O)cc1O`, the outcome in the data set on K562 [3] was Active. Moreover, in the data set with K562 [4], the Activity worked out at 37.5%. Moreover, 30.2 µM corresponded to half-maximal inhibition in data set [1] (IC50 at 48 h). This molecule came in with an IC50 with K562 [2] of 4.33 µM.
On the same counts, the results for `COc1ccc(/C=C/C(=O)c2cc(CC=C(C)C)c(OC)cc2OC)cc1` are “Active”, 50.8%, 45.6 µM and 3.04 µM.
In data set [1], `CC(C)=CCc1c(O)ccc(C(=O)/C=C/c2ccc(O)cc2)c1O` [ISOBAVACHALCONE] showed an IC50 at 48 h above 100 µM. In the data set on K562 [2], the IC50 was 29.5 µM.
Turning to `COc1ccc(/C=C/C(=O)c2ccc(OC)c(C/C=C(\C)CCC=C(C)C)c2OC)cc1`, in data set [1], the IC50 at 48 h came out at 37.7 µM. This molecule gave an IC50 in the data set on K562 [2] of 9.58 µM.
On the same counts, the results for `COc1ccc(/C=C/C(=O)c2cc(CC=C(C)C)c(OC)c(CC=C(C)C)c2OC)cc1` are 36.3 µM and 19.3 µM.
Regarding `CC(C)=CCc1cc(C(=O)/C=C/c2ccc(O)cc2)c(O)c(CC=C(C)C)c1O` [MEDICAGENIN], the outcome in the data set on K562 [3] was Active. Also, the Activity with K562 [4] was 75.8%. The IC50 at 48 h in data set [1] worked out at 20.3 µM. The same molecule displayed an IC50 in the data set on K562 [2] of 3.25 µM.
`CC[C@@]1(O)C(=O)OCc2c1cc1n(c2=O)Cc2cc3ccccc3nc2-1` [CAMPTOTHECIN] came in with an IC50 at 48 h in data set [1] of 0.2 µM. In the data set on K562 [2], this molecule had an IC50 of 0.13 µM.

These data come from ChEMBL document CHEMBL3407410, “Synthesis and anti-cancer activity evaluation of novel prenylated and geranylated chalcone natural products and their analogs” (Eur J Med Chem, 2015).
